High-throughput results (PubChem BioAssay)
TPT1 inhibitor – blocks Candida albicans tRNA 2'-phosphotransferase; recombinant caTPT1, FP RNA substrate dephosphorylation; inhibition, % at 5 µM; 0.81% of 300,000 active; AID 1962;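 active means inhibition above the mean of all tested compounds plus 3 SD, set per screening campaign, cut at about 24% in these data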;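 further: plate controls were DMSO alone for no effect and ferristatin control at 100 nM for full effect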
IDE act – activators of human insulin-degrading enzyme in cells | HEK cells, FAbeta-B cleavage, fluorescence polarization; 0% vehicle, 100% cell-free pure enzyme wells | activation, % at 5.96 µM | 0.073% of 340,000 active;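 active means activation above the mean of all tested compounds plus 3 SD, set per screening campaign, cut at about 17% in these data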
Target sequence (P14735 whole entry, looked up): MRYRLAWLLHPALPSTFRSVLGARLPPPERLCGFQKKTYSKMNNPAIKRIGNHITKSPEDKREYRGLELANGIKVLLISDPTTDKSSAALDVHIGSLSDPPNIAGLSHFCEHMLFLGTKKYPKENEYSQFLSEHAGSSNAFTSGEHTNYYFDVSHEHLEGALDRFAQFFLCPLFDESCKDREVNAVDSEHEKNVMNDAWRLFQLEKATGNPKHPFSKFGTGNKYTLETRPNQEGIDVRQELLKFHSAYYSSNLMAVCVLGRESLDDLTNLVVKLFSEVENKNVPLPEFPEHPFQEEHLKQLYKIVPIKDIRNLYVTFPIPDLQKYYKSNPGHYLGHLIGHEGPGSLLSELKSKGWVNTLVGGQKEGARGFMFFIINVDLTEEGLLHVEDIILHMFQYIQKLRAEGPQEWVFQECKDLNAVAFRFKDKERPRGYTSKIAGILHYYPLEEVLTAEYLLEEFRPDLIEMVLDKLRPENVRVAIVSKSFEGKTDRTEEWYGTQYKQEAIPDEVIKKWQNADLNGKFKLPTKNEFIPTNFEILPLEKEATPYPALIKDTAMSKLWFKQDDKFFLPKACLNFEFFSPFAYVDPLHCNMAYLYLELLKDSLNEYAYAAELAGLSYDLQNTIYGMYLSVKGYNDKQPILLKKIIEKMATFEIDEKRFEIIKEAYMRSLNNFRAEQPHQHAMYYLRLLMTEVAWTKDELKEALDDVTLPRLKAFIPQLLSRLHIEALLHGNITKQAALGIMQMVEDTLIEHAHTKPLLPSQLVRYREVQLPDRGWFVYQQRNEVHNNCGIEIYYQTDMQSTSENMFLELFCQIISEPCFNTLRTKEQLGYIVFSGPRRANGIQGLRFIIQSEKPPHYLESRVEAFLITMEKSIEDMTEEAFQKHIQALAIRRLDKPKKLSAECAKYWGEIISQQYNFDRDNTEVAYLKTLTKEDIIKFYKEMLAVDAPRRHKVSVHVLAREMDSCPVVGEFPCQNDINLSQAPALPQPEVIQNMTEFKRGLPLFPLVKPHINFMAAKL
IDE inh – inhibitors of human insulin-degrading enzyme in cells. P14735. HEK cells, FAbetaB cleavage, fluorescence polarization. inhibition, % at 5.59 µM. 0.41% of 320,000 active. AID 434962;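 active means percent inhibition above the average of all tested compounds plus 3 SD, set per screening campaign, cut at about 16% in these data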;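 further: IDE supplied by intact live HEK cells; FP after avidin binding of uncleaved biotin substrate so inhibition keeps polarization high; 0% = DMSO wells and 100% = 60 µM reference IDE inhibitor Ii1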
HNF4A DNA FP – change in binding of human HNF4 alpha to DNA; P41235; HNF4a-FITC DNA binding, fluorescence polarization, 1 h; activity change, % at 10 µM; 0.3% of 360,000 active; in the data active means activity change above about 30%, passing the limit was not always enough
CSN deneddyl inh – blocks human CSN-mediated cullin deneddylation | Q92905 | Purified CSN, SCF-Nedd8-OG deneddylation, fluorescence polarization | inhibition, % at 12.5 µM | 0.38% of 360,000 active;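 active means pattern-corrected inhibition above about 35%, with an unprinted fluorescence ratio check between 0.5 and 1.5, limit read from the data, passing the limit was not always enough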;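 further: 0% = enzyme with substrate and 100% = substrate without enzyme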
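Assay system: HEK293T-derived human Csn5 enzyme; quantity: 0.24 nM enzyme; medium: Tris/NaCl/DTT buffer, pH 7.5; also added: substrate SCFSkp2-Nedd8OG, 10 nM; doses: 12.5 µM compound; schedule: 90 min reaction at room temperature; signal: FP; read-out: % inhibition of substrate cleavage by Csn5; benchmarks: substrate-only high control, full reaction low control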
TPT1 inh confirm – TPT1 (C. albicans) inhibition, confirmation. 74% of 2,400 active. recombinant caTPT1, fluorescence polarization, RNase T1 coupled. shares compounds with TPT1 inhibitor. AID 2149. inhibition, % at 5 µM;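 active means inhibition above the primary screen limit, the mean inhibition of all tested compounds plus 3 SD, cut at about 25% in these data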
RNase T1 counter – counter-screen for TPT1 inhibitors: inhibitors of Aspergillus oryzae RNase T1; shares compounds with TPT1 inhibitor; RNase T1 cleavage, fluorescence polarization, 1536-well; inhibition, % at 5 µM; 83% of 2,400 active; AID 2153;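 active means inhibition above the solvent-only control well mean plus 3 SD, limit set per screening run, cut at about 23% in these data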;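 further: plate controls were DMSO wells with enzyme for no effect and wells without RNase T1 for full effect; inhibitors block cleavage so intact labeled substrate keeps polarization high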
* hit, by the source's call; . = not tested or not shown. Rows were chosen to be rich in hits. Some 1.4% of all compounds tested hit in one or more screens of this group.

SMILES | TPT1 inhibitor | IDE act | IDE inh | HNF4A DNA FP | CSN deneddyl inh | TPT1 inh confirm | RNase T1 counter
CCOC(=O)C1=CCC(c2cc3ccccc3[nH]2)NC1 (stereo not drawn) | . | . | . | 1 | 7 | . | .
COCCCn1c(O)c(/C=C2\N=C(C#N)C(=Nc3ccc(C)cc3)O2)sc1=S | 79* | -12 | 10 | 110 | 20 | 80* | 85*
COc1cc(/C=C2/C(=N)N3C(=NC2=O)SN=C3S(C)(=O)=O)ccc1OS(=O)(=O)c1ccccc1 | 28* | . | 3 | . | . | 16 | 23*
O=C1NC(=Nc2cccnc2)S/C1=C\c1cccc(F)c1 | 22 | 0 | 1 | 17 | 13 | . | .
Cc1cccc(NC(=O)c2ccc(NCCc3ccccc3)c([N+](=O)[O-])c2)c1 | 46* | 1 | -1 | 85 | 89* | 111* | 133*
CCOc1ccc(C2C(C#N)=C(N)SC(N)=C2C#N)cc1OCC | 126* | -13 | 10 | 139 | 124 | 132* | 128*
CC(C(=O)O)N1C(=O)/C(=C/c2cccn2C)SC1=S (stereo not drawn) | 96* | 0 | -1 | 85* | 48* | 105* | 118*
CCOC(=O)N1CCc2c(sc(N)c2C#N)C1 | -1 | . | 16 | . | . | . | .
Cc1ccc(N=Cc2sc(O)c3ccccc23)c(C)c1 | 117* | -8 | 6 | 153 | -46 | 80* | 94*
CCOC(=O)C1(CC2CCCCO2)CCN(C(=O)Nc2ccc3c(c2)OCO3)CC1 (stereo not drawn) | 38* | 2 | -4 | 2 | -1 | 0 | 18
CNC(=O)c1c(NC(=O)c2ccc(S(=O)(=O)N3CCCCC3)cc2)sc2c1CCN(C(C)C)C2 | 29* | 0 | 3 | 14 | 11 | 30* | 39*
C=CCc1cc(/C=C2/NC(=O)NC2=O)cc(OCC)c1O | 1 | -1 | 8 | -2 | -2 | . | .
C=CCN1C(=O)c2ccc(C(=O)N3CCC(C(N)=O)CC3)cc2C1=O | -2 | -1 | 5 | 0 | 2 | . | .
O=C1N/C(=C/c2ccc(N3CCCC3)cc2)C(=O)N1c1ccccc1 | 34* | -7 | 12 | 16 | 9 | 49* | 63*
CCCC(=O)NC(c1ccco1)c1cc(Cl)c2cccnc2c1O (stereo not drawn) | 3 | -3 | 1 | 0 | 0 | . | .
O=C(/C=C/c1ccc(Cl)cc1)N1CCOCC1 | 6 | -7 | 1 | -1 | 8 | . | .
S=C(Nc1ccc(Cl)cc1)N(CCCN1CCOCC1)Cc1cccs1 | 57* | 3 | 3 | 2 | 1 | 4 | 5
Cc1ccc(C2C(C#N)=C(N)SC(N)=C2C#N)o1 | 66* | . | 14 | . | . | 34* | 46*
O=C(CC1C(=O)NCCN1C(=O)Nc1ccccc1)Nc1cccc(Cl)c1 (stereo not drawn) | 0 | 6 | -1 | 2 | 2 | . | .
CCCCCCCCN1C(=O)[C@H](CC(=O)NCCCOCCCC)C[C@@]2(C(=O)OC)CC(C)(C)CC=C12 | . | . | . | 0 | -4 | . | .
Cc1ccc(N2C(=O)c3cccc4c(C(=O)O)ccc(c34)C2=O)cc1 | 0 | . | 3 | . | . | . | .
O=C(N/C=C/c1ccco1)Nc1cccc(Cl)c1 | 34* | . | -2 | 0 | 8 | 5 | 13
O=C1CC(=O)N(CCc2ccc(F)cc2)C(=O)N1 | 39* | 1 | 4 | 11 | 13 | 31* | 40*
CN1/C(=C/C(=S)NC(=O)C2CCC2)C(C)(C)c2ccccc21 | 51* | -2 | 7 | 20 | 5 | 13 | 18
N=C1/C(=C/c2coc3ccccc3c2=O)C(=O)N=C2SC(c3ccco3)=NN12 | 59* | . | 15 | 23 | -65 | 88* | 97*
SMILES | TPT1 inhibitor | IDE act | IDE inh | HNF4A DNA FP | CSN deneddyl inh | TPT1 inh confirm | RNase T1 counter
Cc1ccc(-c2ccc(/C=C/C(=O)c3ccccc3)o2)cc1 | 48* | -5 | -4 | 16 | -7 | 77* | 84*
COc1ccc(/C=N/n2c(C)nc3sc(C)c(C)c3c2=O)cc1 | -7 | . | 8 | -4 | 2 | . | .
COc1ccc(C(=O)c2sc3nc(C)cc(-c4cccs4)c3c2N)cc1 | . | -6 | . | 30 | 10 | . | .
CC(C)(C)C(=O)Nc1sc2c(c1C#N)CCN(Cc1ccccc1)C2 | 39* | -5 | 1 | -11 | -10 | 62* | 67*
Cc1ccc(C)c(C(=O)Nc2nc3ccccc3[nH]2)c1 | 25* | 0 | -2 | 0 | 0 | 9 | 15
O=C(NC1CCSC1=O)c1cccc(Cl)c1 (stereo not drawn) | 31* | -2 | 9 | 3 | -3 | 6 | 8
COc1ccc(CCNc2nc(-c3ccc(F)cc3)c(CC(=O)O)s2)cc1OC | 98* | -3 | 1 | 4 | 32 | 15 | 23*
O=C1CC2(CCCCC2)CC(=O)N1CCc1ccccc1 | . | 6 | . | -2 | 5 | . | .
C(=NNc1ccc2ccccc2n1)c1ccccn1 | . | . | . | -1 | 4 | . | .
Cc1nc2ccc(NC(=O)c3cc(S(=O)(=O)N(C)c4ccccc4)ccc3Cl)cc2s1 | 16 | 1 | 5 | 14 | 7 | . | .
Cc1ccc(S(=O)(=O)N2C[C@H]3C(=O)C[C@@H](c4cccs4)N(S(=O)(=O)c4ccc(C)cc4)[C@H]3C[C@H]2c2ccccc2)cc1 | . | . | . | 2 | 6 | . | .
N#Cc1ccsc1NC(=O)c1cnccn1 | -3 | -2 | -5 | 4 | 3 | . | .
N#Cc1c(N)sc2c1CCN(CCc1ccccc1)C2 | 75* | -4 | 10 | 44 | 27 | 71* | 82*
COc1cc(/C=C2/C(=O)ON=C2c2ccccc2)ccc1O | 4 | -3 | 10 | 0 | 9 | . | .
Cc1ncc(CO)n1Cc1ccc(Cl)cc1 | . | . | . | 0 | 5 | . | .
CC(C)C[C@H]1CNC(=O)C(=O)N1CC1CCN(CC2CCC(C)CC2)CC1 (stereo partly drawn) | . | . | . | -3 | 0 | . | .
COc1ccc(-c2nc(/C=C3\C(C)=Nc4ccccc43)c(O)o2)cc1 | 95* | -7 | 3 | 24 | 4 | 106* | 112*
C/C(=N/Nc1nc(-c2ccccc2F)nc2ccccc12)c1ccccc1O | 32* | -9 | 5 | 7 | -3 | 36* | 51*
CCc1nnc(NC(=O)CSc2sc3c(O)cc(=O)[nH]c3c2C#N)s1 | 49* | -1 | -1 | -35 | 30 | 14 | 18
Cc1cc(C)nc(SCc2cc(=O)c(OC(=O)c3cc([N+](=O)[O-])ccc3Cl)co2)n1 | 1 | 3 | 5 | -4 | 4 | . | .
